KCNQ1 inh – inhibitors of human KCNQ1 potassium channel; P51787; CHO-K1 KCNQ1, FluxOR thallium flux fluorescence; stronger effect = higher value; B-score at 10 µM; 310,000 compounds, 1.3% hits; AID 2642;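 active means compounds whose thallium flux B-score, printed positive for inhibition, exceeds three library SD while starting fluorescence stays within three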;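 further: channel opened by potassium depolarization with thallium stimulus after 20 min compound exposure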
Kir21 inh – Kir2.1 (mouse) channel inhibition | P35561 | HEK293-Kir2.1, FluxOR thallium flux fluorescence; stronger effect = lower value | B-score at 10 µM | 310,000 compounds, 0.85% hits | AID 1672;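 active means fluorescence ratio B-score at or below minus 3 SD of library scores, with starting-brightness B-score within 2 SD, cut at about -4.2 in these data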;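 further: channel flux triggered by added potassium and thallium sulfate stimulus; B-score of peak minus minimum fluorescence over baseline after thallium stimulus; more negative B-score means stronger Kir2.1 block with less thallium influx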
Target sequence (P35561 whole entry, looked up): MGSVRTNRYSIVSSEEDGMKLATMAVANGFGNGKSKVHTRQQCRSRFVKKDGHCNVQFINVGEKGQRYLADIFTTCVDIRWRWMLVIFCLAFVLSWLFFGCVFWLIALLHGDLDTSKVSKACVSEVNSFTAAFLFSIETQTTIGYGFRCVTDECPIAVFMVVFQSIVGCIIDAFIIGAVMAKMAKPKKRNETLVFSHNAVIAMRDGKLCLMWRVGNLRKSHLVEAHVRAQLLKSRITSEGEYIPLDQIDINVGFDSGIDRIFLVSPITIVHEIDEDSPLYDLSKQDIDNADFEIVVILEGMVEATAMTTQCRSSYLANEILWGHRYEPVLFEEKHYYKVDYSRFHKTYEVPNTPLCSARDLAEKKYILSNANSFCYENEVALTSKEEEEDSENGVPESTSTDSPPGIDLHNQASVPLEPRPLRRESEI
KCNQ1 pot – potentiates or activates the human KCNQ1 potassium channel | CHO-K1 KCNQ1, thallium flux FluxOR fluorescence; stronger effect = higher value | P51787 | B-score at 10 µM | 310,000 compounds, 0.35% hits | AID 2648;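 active means fluorescence ratio B-score, a plate-corrected score, at least three library SD, with initial intensity B-score within 5 SD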
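Assay system: stable KCNQ1 CHO-K1 line; medium: assay buffer, equal DMSO in all wells; timing: 90 min dye loading and 20 min compound exposure, both at room temperature; technique: kinetic FluxOR thallium fluorescence, 10-s 1-Hz baseline, 110-s post-stimulus read; read-out basis: B score of baseline-normalized fluorescence ratio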
KCNK9 inh – inhibitors of human KCNK9 two-pore domain potassium channel | Q9NPC2 | HEK293 KCNK9, FluxOR thallium flux fluorescence; stronger effect = lower value | B-score at 10 µM | 310,000 compounds, 1.2% hits | AID 488922;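 active means ratio B-score over 3 SD below the library mean, with starting fluorescence within 5 SD of its mean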;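 further: negative B-score means less thallium flux so channel inhibition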
hERG rescue – compounds protecting human hERG from proarrhythmic drug block; Q12809; activation (rescue from dofetilide block), less the hit threshold, % at 10 µM; AID 1511; CHO-hERG, FluxOR thallium flux, dofetilide IC70 present; 310,000 compounds, 0.51% hits;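 active means activation above the mean of controls blocked by dofetilide plus 5 SD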;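 further: thallium influx through hERG after potassium depolarization seen as dye fluorescence rise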
KCNK3 inh – human KCNK3 channel inhibition, primary screen; B-score at 10 µM; O14649; CHO-KCNK3 thallium flux, FluxOR fluorescence; stronger effect = lower value; AID 602410; 340,000 compounds, 0.84% hits;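 active means B-score under library mean minus 4 SD, starting fluorescence ratio at most library mean plus 5 SD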;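 further: more negative B-score means stronger inhibition of thallium flux through KCNK3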
KCNQ1 inh valid – human KCNQ1 channel inhibition, validation assay | shares compounds with KCNQ1 inh | KCNQ1 cell line, FluxOR thallium flux fluorescence | inhibition, % at 10 µM | 1,600 compounds, 93% hits;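 active means primary screen active, with duplicate mean exceeding buffer control mean plus 3 SD of buffer wells, cut at about 28% in these data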;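 further: 0% = buffer control ratio and 100% = XE991 inhibitor control ratio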
CHO Tl flux – activity in parental CHO cells lacking KCNQ1; AID 588366; parental CHO-K1, FluxOR thallium flux fluorescence ratio; stronger effect = lower value; zero means no signal rise above baseline; 1,600 compounds, 21% hits; fluorescence ratio (Tl flux) at 10 µM; shares compounds with KCNQ1 inh;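 active means mean of duplicate thallium-flux fluorescence ratios in parental host cells more than 5 SD below the buffer control mean, cut at about 0.38 in these data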;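 further: ratio is peak minus minimum fluorescence divided by baseline fluorescence; actives read low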
KCNQ1 ephys val – blocks human KCNQ1 current in automated patch clamp; AID 624120; KCNQ1-CHO cells; shares compounds with KCNQ1 inh; calls only at 10 µM; 490 compounds, 20% hits;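 active means KCNQ1 current drop exceeding 3 SD of negative control wells, seen in both duplicate runs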;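 further: steady state current during a 2 s step from -80 to +40 mV; negative values mean current inhibition and positive values mean potentiation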
KCNQ2 spec – KCNQ1 inhibitor that also blocks rat KCNQ2 channel; shares compounds with KCNQ1 inh; inhibition, % at 10 µM; 1,600 compounds, 71% hits; KCNQ2 cells, FluxOR thallium flux fluorescence;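 active means mean percent inhibition of the KCNQ2 thallium signal more than 5 SD above the buffer-only control wells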;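 further: KCNQ2 expressed in CHO cells; 0% = buffer control wells and 100% = XE-991 inhibitor control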
KCNQ1-KCNE1 inh – selectivity of KCNQ1 inhibitors: inhibition of human KCNQ1/KCNE1 channel | shares compounds with KCNQ1 inh | KCNQ1/KCNE1 cells, FluxOR thallium flux fluorescence | inhibition, % at 10 µM | 1,600 compounds, 77% hits;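 active means mean percent inhibition of duplicate wells above the buffer-only control mean plus 3 SD of those controls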;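 further: 0% = buffer only wells and 100% = XE-991 inhibitor control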
An asterisk follows results filed as active; i = inactive; . = no result shown; + = active, no number. An excerpt weighted towards active compounds, which were near 3.7% of everything screened.

SMILES | KCNQ1 inh | Kir21 inh | KCNQ1 pot | KCNK9 inh | hERG rescue | KCNK3 inh | KCNQ1 inh valid | CHO Tl flux | KCNQ2 spec | KCNQ1-KCNE1 inh | others
C=CCSC1=C(C#N)C(c2ccccc2)CC(=O)N1 (stereo unspecified) | i | -1.9 | i | i | -4 | i | . | . | . | .
COc1c(Br)cc(/C=N/n2c(-c3ccccc3)n[nH]c2=S)c(O)c1Br | i | -2.1 | i | i | -13 | i | . | . | . | .
CC(OC(=O)Cc1ccc(Cl)cc1)C(=O)NC1CCCCC1C (stereo unspecified) | . | . | . | . | . | i | . | . | . | .
CC(Cc1cccs1)NC(=S)Nc1ccc(Cl)c(Cl)c1 (stereo unspecified) | i | -0.19 | i | i | -6 | i | . | . | . | .
COCCCNCCOc1ccccc1-c1ccccc1 | i | -2.3 | i | i | -3 | i | . | . | . | .
S=C(NCc1ccncc1)Nc1ccc(Cl)c(Cl)c1 | 6* | 0.15 | i | i | -13 | i | 33* | 0.58 | i | i
O=S(=O)(Nc1nc2ccccc2nc1Cl)c1cccc(C(F)(F)F)c1 | 7* | -0.88 | i | i | -11 | i | 42* | 0.43 | 63%* | 34%*
O=C(COC(=O)CCc1nc2ccccc2s1)NC(=O)NCc1ccco1 | i | -0.32 | i | i | -8 | i | . | . | . | .
C=C(C)C(=O)OCC(=O)NCc1ccccc1 | i | 0.14 | i | i | -10 | i | . | . | . | .
CCSc1nsc(NC(=O)Nc2cccc(F)c2)n1 | 8* | -0.52 | i | i | -14 | i | 52* | 0.55 | i | i
Cc1ccc(N(C(=O)c2csnn2)C(C(=O)NC2CCCC2)c2ccccn2)cc1 (stereo unspecified) | i | -0.02 | i | i | -3 | i | . | . | . | .
O=C(CN1C(=O)C(=O)N(C2CCCC2)C1=O)Nc1ccccc1OC(F)F | . | . | . | . | . | i | . | . | . | .
Cc1nn(C)c(Nc2ccc(Br)cc2)c1Br | 6* | 0.5 | i | i | -11 | i | 88* | 0.55 | i | 44%* | KCNQ1 ephys val=i
COc1ccc(-c2csc3nc(C)nc(N4CCCCC4)c23)cc1OC | 6* | -0.02 | i | i | -10 | i | 54* | 0.42 | 100%* | 87%*
Cn1ncc2c(N3CCN(c4ccc(Cl)c(Cl)c4)CC3)ncnc21 | 10* | 0.15 | i | i | -16 | i | 103* | 0.48 | i | 61%* | KCNQ1 ephys val=i
CCOC(=O)c1c(C)[nH]c(C)c1C(=O)CSc1nc2ccccc2c(=O)n1-c1ccc(C)cc1 | 6* | 0 | i | i | -8 | i | 58* | 0.5 | i | 58%*
Cc1ccc2occ(/C=N/NC(=O)c3ccccc3O)c(=O)c2c1 | i | -0.14 | i | i | -11 | i | . | . | . | .
Cc1ccc(Cl)cc1N1CCN(C(=O)CSc2nnc3n2C(C)(C)Cc2ccccc2-3)CC1 | 17* | 0.79 | i | i | -31 | -9* | 148* | 0.28* | 145%* | +

Screening data deposited in PubChem by Johns Hopkins Ion Channel Center.
